In ChEMBL document CHEMBL1817648, “Synthesis and in vitro antibacterial activity of a series of novel gatifloxacin derivatives” (Eur J Med Chem, 2011):
Values after ≈ are worked out from the molar mass of the structure shown.

Tests used:
[1] = Cytotoxicity against african green monkey Vero cells after 72 hrs by MTT assay; format: cell-based; conditions: chlorocebus sabaeus
Outline: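 Vero cells were kept in Minimum Essential Medium with Earle's salts plus 10% fetal bovine serum at 37 °C under 5% CO₂. Cells were seeded at 1 × 10⁴ per well and allowed to recover 24 h. Medium was then replaced with assay medium containing compound or no drug, and cells were exposed for 72 h. CC₅₀ is the 50% cellular cytotoxic concentration.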

Staphylococcus aureus [2] = assay: Antibacterial activity against Staphylococcus aureus ATCC 25923 after 18 to 24 hrs by NCCLS M100-S11 two fold serial dilution method; format: functional; conditions: ATCC25923
Staphylococcus aureus [3] = assay: Antibacterial activity against methicillin-resistant Staphylococcus aureus 08-1 after 18 to 24 hrs by NCCLS M100-S11 two fold serial dilution method; format: functional
Outline: (§1)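 Two-fold serial dilution in agar medium. MIC read as the lowest concentration giving complete inhibition of bacterial growth after incubation at 35 °C for 18–24 h.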

Staphylococcus aureus [4] = assay: Antibacterial activity against methicillin-sensitive Staphylococcus aureus 08-1 after 18 to 24 hrs by NCCLS M100-S11 two fold serial dilution method; format: functional
[5] = system: Staphylococcus epidermidis; assay: Antibacterial activity against methicillin-resistant Staphylococcus epidermidis 09-4 after 18 to 24 hrs by NCCLS M100-S11 two fold serial dilution method; format: functional; outline: as §1
[6] = system: Staphylococcus epidermidis; assay: Antibacterial activity against methicillin-sensitive Staphylococcus epidermidis 09-3 after 18 to 24 hrs by NCCLS M100-S11 two fold serial dilution method; format: functional; outline: as §1
[7] = system: Staphylococcus epidermidis; assay: Antibacterial activity against methicillin-sensitive Staphylococcus epidermidis 09-6 after 18 to 24 hrs by NCCLS M100-S11 two fold serial dilution method; format: functional; outline: as §1
Streptococcus pneumoniae [8] = assay: Antibacterial activity against Streptococcus pneumoniae 08-2 after 18 to 24 hrs by NCCLS M100-S11 two fold serial dilution method; format: functional
Streptococcus pneumoniae [9] = assay: Antibacterial activity against Streptococcus pneumoniae 08-4 after 18 to 24 hrs by NCCLS M100-S11 two fold serial dilution method; format: functional
Enterococcus faecium [10] = assay: Antibacterial activity against Enterococcus faecium 08-2 after 18 to 24 hrs by NCCLS M100-S11 two fold serial dilution method; format: functional
Enterococcus faecium [11] = assay: Antibacterial activity against Enterococcus faecium 08-7 after 18 to 24 hrs by NCCLS M100-S11 two fold serial dilution method; format: functional
Enterococcus faecalis [12] = assay: Antibacterial activity against Enterococcus faecalis 08-10 after 18 to 24 hrs by NCCLS M100-S11 two fold serial dilution method; format: functional
Enterococcus faecalis [13] = assay: Antibacterial activity against Enterococcus faecalis 08-12 after 18 to 24 hrs by NCCLS M100-S11 two fold serial dilution method; format: functional
Escherichia coli [14] = assay: Antibacterial activity against Escherichia coli ATCC 25922 after 18 to 24 hrs by NCCLS M100-S11 two fold serial dilution method; format: functional; conditions: ATCC25922
Escherichia coli [15] = assay: Antibacterial activity against Escherichia coli 08-21 after 18 to 24 hrs by NCCLS M100-S11 two fold serial dilution method; format: functional
Escherichia coli [16] = assay: Antibacterial activity against Escherichia coli 08-22 after 18 to 24 hrs by NCCLS M100-S11 two fold serial dilution method; format: functional
Klebsiella pneumoniae [17] = assay: Antibacterial activity against Klebsiella pneumoniae 09-22 after 18 to 24 hrs by NCCLS M100-S11 two fold serial dilution method; format: functional
Pseudomonas aeruginosa [18] = assay: Antibacterial activity against Pseudomonas aeruginosa ATCC 27853 after 18 to 24 hrs by NCCLS M100-S11 two fold serial dilution method; format: functional
Pseudomonas aeruginosa [19] = assay: Antibacterial activity against Pseudomonas aeruginosa 09-32 after 18 to 24 hrs by NCCLS M100-S11 two fold serial dilution method; format: functional
Pseudomonas aeruginosa [20] = assay: Antibacterial activity against Pseudomonas aeruginosa 09-33 after 18 to 24 hrs by NCCLS M100-S11 two fold serial dilution method; format: functional
Pseudomonas aeruginosa [21] = assay: Antibacterial activity against Pseudomonas aeruginosa 09-34 after 18 to 24 hrs by NCCLS M100-S11 two fold serial dilution method; format: functional
Klebsiella pneumoniae [22] = assay: Antibacterial activity against Klebsiella pneumoniae 09-23 after 18 to 24 hrs by NCCLS M100-S11 two fold serial dilution method; format: functional

Structure (SMILES) | CC50 at 72 h [1] [µg/mL] | MIC (Staphylococcus aureus [2]) [µg/mL] | MIC (Staphylococcus aureus [3]) [µg/mL] | MIC (Staphylococcus aureus [4]) [µg/mL] | MIC [5] [µg/mL] | MIC [6] [µg/mL] | MIC [7] [µg/mL] | MIC (Streptococcus pneumoniae [8]) [µg/mL] | MIC (Streptococcus pneumoniae [9]) [µg/mL] | MIC (Enterococcus faecium [10]) [µg/mL] | MIC (Enterococcus faecium [11]) [µg/mL] | MIC (Enterococcus faecalis [12]) [µg/mL] | MIC (Enterococcus faecalis [13]) [µg/mL] | MIC (Escherichia coli [14]) [µg/mL] | MIC (Escherichia coli [15]) [µg/mL] | MIC (Escherichia coli [16]) [µg/mL] | MIC (Klebsiella pneumoniae [17]) [µg/mL] | MIC (Pseudomonas aeruginosa [18]) [µg/mL] | MIC (Pseudomonas aeruginosa [19]) [µg/mL] | MIC (Pseudomonas aeruginosa [20]) [µg/mL] | also measured
COC(=O)CCN1CCN(c2c(F)cc3c(=O)c(C(=O)O)cn(C4CC4)c3c2OC)CC1C (configuration not stated) | > 1000 | 8 (≈ 17.3 µM) | 4 (≈ 8.67 µM) | 4 (≈ 8.67 µM) | > 128 | > 128 | > 128 | > 128 | > 128 | > 128 | > 128 | > 128 | > 128 | > 128 | > 128 | > 128 | > 128 | > 128 | > 128 | > 128 | MIC (Pseudomonas aeruginosa [21]): > 128 µg/mL; MIC (Klebsiella pneumoniae [22]): > 128 µg/mL
COc1c(N2CCN(CC#N)C(C)C2)c(F)cc2c(=O)c(C(=O)O)cn(C3CC3)c12 (configuration not stated) | 354 (≈ 853 µM) | 1 (≈ 2.41 µM) | 1 (≈ 2.41 µM) | 1 (≈ 2.41 µM) | 0.25 (≈ 0.603 µM) | 0.25 (≈ 0.603 µM) | 0.25 (≈ 0.603 µM) | 8 (≈ 19.3 µM) | 1 (≈ 2.41 µM) | 8 (≈ 19.3 µM) | 8 (≈ 19.3 µM) | 8 (≈ 19.3 µM) | 8 (≈ 19.3 µM) | 4 (≈ 9.65 µM) | 8 (≈ 19.3 µM) | 8 (≈ 19.3 µM) | 2 (≈ 4.83 µM) | 2 (≈ 4.83 µM) | 0.25 (≈ 0.603 µM) | 32 (≈ 77.2 µM) | MIC (Pseudomonas aeruginosa [21]): 2 µg/mL (≈ 4.83 µM); MIC (Klebsiella pneumoniae [22]): 2 µg/mL (≈ 4.83 µM)
COc1c(N2CCN(C/C(C)=N/O)C(C)C2)c(F)cc2c(=O)c(C(=O)O)cn(C3CC3)c12 (configuration not stated) | 177 (≈ 396 µM) | 0.25 (≈ 0.56 µM) | > 128 | 0.25 (≈ 0.56 µM) | 0.25 (≈ 0.56 µM) | 0.25 (≈ 0.56 µM) | 0.25 (≈ 0.56 µM) | 128 (≈ 287 µM) | 0.25 (≈ 0.56 µM) | > 128 | > 128 | > 128 | > 128 | 128 (≈ 287 µM) | > 128 | > 128 | > 128 | 32 (≈ 71.7 µM) | 32 (≈ 71.7 µM) | > 128 | MIC (Pseudomonas aeruginosa [21]): > 128 µg/mL; MIC (Klebsiella pneumoniae [22]): > 128 µg/mL
CO/N=C(\C)CCN1CCN(c2c(F)cc3c(=O)c(C(=O)O)cn(C4CC4)c3c2OC)CC1C (configuration not stated) | 157 (≈ 332 µM) | 0.5 (≈ 1.05 µM) | > 128 | 2 (≈ 4.21 µM) | 2 (≈ 4.21 µM) | 0.5 (≈ 1.05 µM) | 1 (≈ 2.11 µM) | > 128 | > 128 | > 128 | > 128 | > 128 | > 128 | 128 (≈ 270 µM) | > 128 | > 128 | > 128 | 128 (≈ 270 µM) | 128 (≈ 270 µM) | > 128 | MIC (Pseudomonas aeruginosa [21]): > 128 µg/mL; MIC (Klebsiella pneumoniae [22]): > 128 µg/mL
COc1c(N2CCN(CC/C(C)=N/NC(N)=O)C(C)C2)c(F)cc2c(=O)c(C(=O)O)cn(C3CC3)c12 (configuration not stated) | 31.2 (≈ 62.2 µM) | 0.5 (≈ 0.995 µM) | 2 (≈ 3.98 µM) | 1 (≈ 1.99 µM) | 1 (≈ 1.99 µM) | 0.25 (≈ 0.497 µM) | 0.25 (≈ 0.497 µM) | 8 (≈ 15.9 µM) | 2 (≈ 3.98 µM) | 8 (≈ 15.9 µM) | 8 (≈ 15.9 µM) | 8 (≈ 15.9 µM) | 8 (≈ 15.9 µM) | 2 (≈ 3.98 µM) | 8 (≈ 15.9 µM) | 4 (≈ 7.96 µM) | 1 (≈ 1.99 µM) | 4 (≈ 7.96 µM) | 0.25 (≈ 0.497 µM) | 16 (≈ 31.8 µM) | MIC (Pseudomonas aeruginosa [21]): 2 µg/mL (≈ 3.98 µM); MIC (Klebsiella pneumoniae [22]): 2 µg/mL (≈ 3.98 µM)
COc1c(N2CCN(CC/C(C)=N/O)C(C)C2)c(F)cc2c(=O)c(C(=O)O)cn(C3CC3)c12 (configuration not stated) | 44.2 (≈ 96 µM) | 2 (≈ 4.34 µM) | 32 (≈ 69.5 µM) | 32 (≈ 69.5 µM) | 0.25 (≈ 0.543 µM) | 0.25 (≈ 0.543 µM) | 0.25 (≈ 0.543 µM) | 32 (≈ 69.5 µM) | 4 (≈ 8.69 µM) | 64 (≈ 139 µM) | 64 (≈ 139 µM) | > 128 | > 128 | 16 (≈ 34.7 µM) | 64 (≈ 139 µM) | 64 (≈ 139 µM) | 64 (≈ 139 µM) | 8 (≈ 17.4 µM) | 4 (≈ 8.69 µM) | > 128 | MIC (Pseudomonas aeruginosa [21]): 8 µg/mL (≈ 17.4 µM); MIC (Klebsiella pneumoniae [22]): 8 µg/mL (≈ 17.4 µM)
